In the library only some 2.3% were active in any assay of this set; here they are far more common.
TRPC6 inhibitor – mouse TRPC6 channel inhibitors, primary screen, cell-based, HEK293, membrane potential dye; Short transient receptor potential channel 6 (Mus musculus), Q61143; ACh-evoked depolarization; active compounds read low; B-score at 10 µM; actives 1.1% (n = 310,000);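 active = B-score under library mean minus 3 SD, initial fluorescence not abnormally high, positive integrated signal ratio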;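 note: B-score derived from integrated fluorescence ratio over the kinetic read; more negative B-score means stronger inhibition of depolarization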
TRPC4 act – activators of mouse TRPC4 channel, primary screen, Fluo4 calcium, HEK293 TRPC4beta/mu-opioid cells; Fluo4 calcium fluorescence; active compounds read high; AID 2237, 2010; B-score at 10 µM; actives 0.49% (n = 310,000);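 active = B-score above 5 SD of library B-scores, and initial fluorescence ratio not above library mean plus 5 SD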;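 note: positive B-score marks a calcium rise read as TRPC4 activation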
Target sequence (Q9QUQ5 whole entry, looked up): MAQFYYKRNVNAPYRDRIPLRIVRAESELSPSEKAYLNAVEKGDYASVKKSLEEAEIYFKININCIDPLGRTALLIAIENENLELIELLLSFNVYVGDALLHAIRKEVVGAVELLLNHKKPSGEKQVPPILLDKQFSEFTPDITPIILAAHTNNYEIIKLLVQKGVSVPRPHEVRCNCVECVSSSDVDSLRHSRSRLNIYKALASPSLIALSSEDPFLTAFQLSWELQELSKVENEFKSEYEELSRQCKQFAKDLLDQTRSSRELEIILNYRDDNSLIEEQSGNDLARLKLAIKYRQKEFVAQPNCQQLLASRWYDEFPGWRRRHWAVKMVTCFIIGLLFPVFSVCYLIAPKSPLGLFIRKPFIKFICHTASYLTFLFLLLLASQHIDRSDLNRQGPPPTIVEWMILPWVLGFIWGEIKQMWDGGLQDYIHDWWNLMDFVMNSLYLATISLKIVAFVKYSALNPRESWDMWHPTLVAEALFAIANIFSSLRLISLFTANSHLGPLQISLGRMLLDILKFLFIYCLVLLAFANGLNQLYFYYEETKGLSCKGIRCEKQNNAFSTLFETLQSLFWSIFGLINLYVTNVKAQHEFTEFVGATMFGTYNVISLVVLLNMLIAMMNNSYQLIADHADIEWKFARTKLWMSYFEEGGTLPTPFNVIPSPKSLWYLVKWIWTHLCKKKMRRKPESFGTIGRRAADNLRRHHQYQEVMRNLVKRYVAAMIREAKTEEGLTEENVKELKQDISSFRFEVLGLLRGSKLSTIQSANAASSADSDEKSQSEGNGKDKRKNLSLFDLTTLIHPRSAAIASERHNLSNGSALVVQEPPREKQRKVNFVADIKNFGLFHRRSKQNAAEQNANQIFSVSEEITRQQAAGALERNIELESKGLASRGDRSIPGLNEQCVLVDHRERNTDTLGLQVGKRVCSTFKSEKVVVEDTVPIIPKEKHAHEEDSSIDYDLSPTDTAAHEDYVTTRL
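Technique: kinetic Fluo4 calcium fluorescence; Test system: TRPC4beta and mu-opioid receptor HEK293 stable cells; Measure: B-scored integrated calcium fluorescence ratio; Benchmarks: low control buffer alone, high control maximal DAMGO; Schedule: 45 min room-temperature Fluo4 loading, 110 s read.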
TRPC4 block – inhibitors of mouse TRPC4 channel, primary screen, Fluo4 calcium, HEK293 TRPC4beta/mu-opioid cells; Short transient receptor potential channel 4 (Mus musculus), Q9QUQ5; DAMGO-evoked Fluo4 calcium flux; active compounds read low; B-score at 10 µM; actives 0.39% (n = 300,000);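 active = B-score over 3 SD under the library average, no early fluorescence shift, positive overall ratio signal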
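Test system – stable TRPC4beta/mu-opioid receptor HEK293 cells · Probe or stimulus – DAMGO, a submaximal dose followed by a maximal one · Dosing – one concentration per compound · Signal – Fluo4 calcium fluorescence by kinetic imaging, 5 s 1 Hz baseline · Evaluation – per-well B score of integrated baseline-normalized Fluo4 ratio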
TRPC6 act – mouse TRPC6 channel activators, primary screen, cell-based, HEK293, membrane potential dye; HEK293-TRPC6 membrane potential dye fluorescence; active compounds read high; B-score at 10 µM; actives 0.13% (n = 310,000);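 active = B-score of the integrated fluorescence ratio above library mean plus 3 SD, and starting fluorescence ratio within library mean plus 5 SD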;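 note: higher score means more depolarization so channel activation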
TRPC4 PAM – positive allosteric modulators of TRPC4, primary screen, cell-based, mouse TRPC4beta, HEK293 mu-opioid, Fluo-4 calcium. DAMGO EC20, Fluo-4 Ca2+ flux; active compounds read high. B-score at 10 µM. actives 0.42% (n = 310,000);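 active = B-score of calcium response area above 5 SD of library B-scores, with initial fluorescence ratio within 5 SD of library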;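 note: B-score of integrated fluorescence ratio over time as area under calcium response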
TRPC4 sel inh 2 – second selectivity test of TRPC6 inhibitors: effect on mouse TRPC4; shares compounds with TRPC6 inhibitor; HEK293 TRPC4/MOR, membrane potential dye fluorescence; channel activated by saturating DAMGO dose; inhibition, % at 10 µM; actives 42% (n = 920); AID 2776;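 active = compounds whose fluorescence signal differed from control wells by over 3 SD, either direction, in both duplicate plates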
TRPC4 spec – mouse TRPC4 modulation by TRPC6 hits, confirmation, selectivity assay for TRPC6 inhibitor project, cell-based, HEK293 TRPC4/mu-opioid, membrane potential dye | shares compounds with TRPC6 inhibitor | membrane potential fluorescence | activity change, negative = inhibition, % at 10 µM | actives 61% (n = 920);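 active = rise or fall in signal beyond 3 SD of buffer-only wells in both replicate plates, either sign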;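 note: integrated kinetic ratio of fluorescence range over baseline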
HEK293 MPD ctr 2-1 – nonspecific membrane potential effects, parental HEK293, confirmation, counter-screen for TRPC6 inhibitor project, cell-based, second counter screen; shares compounds with TRPC6 inhibitor; parental HEK293 membrane potential dye fluorescence; maximal acetylcholine challenge after compound addition; signal change vs control, % at 10 µM; AID 2779, 2010; actives 31% (n = 920);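 active = membrane potential signal moving either way by over 3 SD of the maximum-effect control, in both duplicate plates, meaning non-specific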
HEK293 MPD ctr-1 – membrane potential modulation in parental HEK293, confirmation, counter-screen for TRPC6 inhibitor project, cell-based | shares compounds with TRPC6 inhibitor | parental HEK293 membrane potential dye fluorescence | membrane potential signal change, % at 10 µM | actives 60% (n = 920);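 active = membrane potential signal shifting up or down by more than 3 SD of buffer-only wells, on both duplicate plates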
HEK293 MPD ctr-2 – parental HEK293 membrane potential modulation, confirmation, counter-screen for TRPC6 modulator project, cell-based; membrane potential signal change, % at 10 µM; actives 51% (n = 2,400); membrane potential dye fluorescence; shares compounds with TRPC6 inhibitor; AID 488924, 2010;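 active = membrane potential signal moves up or down beyond 5 SD from buffer-only wells, on both duplicate plates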
HEK293 MPD ctr 2-2 – second counter-screen for TRPC6 modulators: effect in parental HEK293 cells; actives 14% (n = 2,400); shares compounds with TRPC6 inhibitor; inhibition, % at 10 µM; membrane potential dye fluorescence; after compound, maximal acetylcholine stimulation;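 active = membrane potential signal drops by more than 5 SD from the mean control signal, in both duplicate plates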;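 note: plate controls were acetylcholine ECmax control wells for no effect and buffer only wells for full effect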
TRPC4/MOR mod – TRPC4 modulation by TRPC6 hit compounds, confirmation, selectivity assay for TRPC6 modulator project, cell-based, HEK293 TRPC4/mu-opioid, membrane potential dye, mouse; percent change from control (negative = decrease, positive = increase), % at 10 µM; shares compounds with TRPC6 inhibitor; membrane potential fluorescence; AID 488927, 2010; actives 69% (n = 2,400);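 active = membrane potential signal moved up or down beyond 5 SD of buffer control wells, in both duplicate plates, actives on both sides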;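 note: plate controls were assay buffer wells for no effect and DAMGO maximal-effect wells for full effect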
TRPC4 ctr inh 2 – second selectivity test of TRPC6 modulators against mouse TRPC4; shares compounds with TRPC6 inhibitor; HEK293 TRPC4/mu-opioid, membrane potential dye fluorescence; stimulated with maximal-effect DAMGO; inhibition, % at 10 µM; actives 55% (n = 2,400); AID 488928;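 active = drop in membrane potential signal beyond 5 SD of the control wells in both duplicate plates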;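 note: TRPC4 counter screen for TRPC6 hits run under conditions tuned for TRPC6 not TRPC4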
TRPC6 inh conf – mouse TRPC6 channel inhibitors, confirmation, HEK293 cells, membrane potential dye, duplicate; inhibition, % at 10 µM; AID 488960, 2010; shares compounds with TRPC6 inhibitor; actives 43% (n = 3,300); ACh-evoked depolarization;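 active = fluorescence ratio falls more than 5 SD below the full-stimulation control mean, in both duplicate runs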;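 note: integrated fluorescence ratio of peak minus minimum over baseline after agonist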
TRPC6 act confirm – mouse TRPC6 channel activators, confirmation, HEK293 cells, membrane potential dye, duplicate | actives 11% (n = 2,800) | HEK293-TRPC6 membrane potential dye fluorescence, FDSS | AID 488961, 2010 | activation, % at 10 µM | shares compounds with TRPC6 inhibitor;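 active = ratio signal rise beyond 5 SD above unstimulated control wells' mean, seen in both duplicate runs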;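 note: plate controls were buffer EC0 wells for no effect and acetylcholine ECmax response for full effect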
An asterisk follows results filed as active; i = inactive; nt = no result given.

SMILES	TRPC6 inhibitor	TRPC4 act	TRPC4 block	TRPC6 act	TRPC4 PAM	HEK293 MPD ctr-2	HEK293 MPD ctr 2-2	TRPC4/MOR mod	TRPC4 ctr inh 2	TRPC6 inh conf	TRPC6 act confirm	others
CCOC(=O)c1ccc2ncc(C(=O)OCC)c(NCCN3CCOCC3)c2c1	i	i	i	i	i	nt	nt	nt	nt	nt	nt
Cc1ccc(C)c(OC(=O)c2cccnc2Cl)c1C	-6.17*	i	i	i	i	i	i	i	i	i	i
Cc1ccc(N2C(=O)c3cccc4cccc(c34)C2=O)cc1	i	i	i	i	i	nt	nt	nt	nt	nt	nt
Cc1cc(=O)oc2c(C)c(OCC(=O)NCCCN3CCCC3=O)ccc12	-5.15*	i	i	i	i	-192.0%*	i	-27.5%*	i	i	i
Cc1cccc2sc(N3CCN(C(=O)c4cccs4)CC3)nc12	-5.43*	i	i	i	i	i	i	14.0%*	32.5%*	47.0%*	nt
O=C(CCC(F)(F)F)N1CCC(CO)(CCc2ccccc2)CC1	i	i	i	i	i	nt	nt	nt	nt	nt	nt
Cc1cc(N2CCN(S(=O)(=O)c3ccc(Cl)cc3)CC2)c2ccccc2n1	-5.13*	i	i	i	i	-75.0%*	i	-21.5%*	72.5%*	i	i
Cc1c(N(C)C)nc2ccccc2c1N	-10.2*	i	i	i	i	nt	nt	nt	nt	i	i	TRPC4 sel inh 2=44.5%*;TRPC4 spec=-17.5%*;HEK293 MPD ctr 2-1=i;HEK293 MPD ctr-1=-312.5%*
O=C(O)c1cn(-c2ccccc2)nc1-c1cccnc1	i	i	i	i	i	nt	nt	nt	nt	nt	nt
